In PMC6620733 (Biochemistry, 2019):
Like-named read-outs stand apart in the source and are kept apart here.

Columns and labels:
full-length Munc13-1 [1] = molecular target: T1, full-length Munc13-1 (Rattus norvegicus, UniProt Q62768); experiment: In vitro [3H]PDBu binding assay, full-length Munc13-1
Munc13-1 C1 domain WT = Munc13-1 C1 domain WT (Rattus norvegicus, UniProt Q62768); experiment: In vitro [3H]PDBu binding assay, isolated Munc13-1 C1 domain; details: for Kd: read-out: Kd for PDBu; for affinity better than that of PDBu: isolated C1 domain
Munc13-1 C1 W22A mutant = Munc13-1 C1 W22A mutant (Rattus norvegicus, UniProt Q62768, W588A); experiment: In vitro [3H]PDBu binding assay, Munc13-1 C1 domain W22A; details: for decrease in affinity of W588A (W22A) mutant C1 domain versus WT: 100% PS
full-length Munc13-1 [2] = molecular target: T1, full-length Munc13-1; format: cell-based
Summary of the method: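 Living HT22 cells (passages 2–16) are transfected with GFP-tagged full-length Munc13-1 (X-tremeGENE HP), then transferred after 24 h into phenol red-free DMEM with 1% FBS. Test compound at 10, 100 or 1000 nM is added at time zero. Confocal imaging every 30 s (488 nm excitation, 500–530 nm emission). Plasma membrane/cytoplasm mean intensity ratio is normalized to time zero. 5–9 cells per concentration, three independent experiments; saturated cells excluded.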

Munc13-1 [3] = molecular target: T2, Munc13-1 (Rattus norvegicus, UniProt Q62768); format: cell-based; details: HT22 cells, 0–2 μM, 5 min, confocal
Summary of the method: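 HT22 cells are seeded on coverslips at 6 × 10^4/well and, at 70–80% confluency, transfected with Munc13-1-GFP (Lipofectamine, antibiotic-free DMEM). They are exposed to 0.1–2 μM test compound for 5 min, then fixed in 4% PFA for 10 min and imaged by confocal at 63×. Read-out is the ratio of mean membrane intensity (outer 300 nm) to whole-cell intensity. Statistics use two-way ANOVA with Tukey.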

Munc13-1 [4] = molecular target: T2, Munc13-1; experiment: Cell fractionation and Western blot of HT22 cells expressing GFP-tagged Munc13-1; format: cell-based; details: 1 μM, 5 min, cell fractionation and immunoblot
Summary of the method: (§1)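 Transfected HT22 cells (DMEM, 10% FBS, 70–80% confluent, Lipofectamine, antibiotic-free medium) express GFP-Munc13-1 or GFP-bMunc13-2 and are treated with 1 μM test compound. A kit separates the fractions: cytosolic buffer spin at 500g, 5 min; pellet in membrane buffer, 4 °C, 10 min, then 3000g, 5 min. 40 μg protein is run on 4–15% SDS–PAGE (membrane samples unheated). Probes are anti-GFP 1:500, Na,K-ATPase and β-actin 1:2000, with infrared detection.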

Munc13-1^H567K = Munc13-1^H567K (Rattus norvegicus, UniProt Q62768, H567K); format: cell-based; details: HT22 cells, 0–2 μM, 5 min
Summary of the method: (§2)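 Fixed-cell confocal: HT22 cells in DMEM with 10% FBS and 2 mM glutamine are seeded on coverslips 24 h before transfection. At 70–80% confluence they are transfected (Lipofectamine 3000) with GFP-tagged mutant Munc13-1 plasmid in antibiotic-free medium. Treatment with test compound or PMA at 0.1–2 μM, then fixation in 4% PFA for 10 min and imaging at 63×. Ratio of mean membrane (outer 300 nm) to whole-cell GFP intensity.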

bMunc13-2 [5] = molecular target: T3, bMunc13-2 (Rattus norvegicus, UniProt Q62769); format: cell-based; details: HT22 cells, immunoblotting (1 μM) and confocal microscopy (0–2 μM), 5 min
Summary of the method: as §1

Munc13-1^W588A = Munc13-1^W588A (Rattus norvegicus, UniProt Q62768, W588A); format: cell-based; details: HT22 cells, 1 μM, 5 min
Summary of the method: as §2

Munc13-1 C1 domain = Munc13-1 C1 domain (Rattus norvegicus, UniProt Q62768); format: cell-based; details: living HT22 cells, 1 μM
Summary of the method: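 Live-cell imaging, C1 domain: HT22 cells (passages 2–16; high-glucose DMEM, 10% FBS, 2 mM L-glutamine) are transfected with GFP-tagged Munc13-1 C1 domain (X-tremeGENE HP). After 24 h they are moved to phenol red-free DMEM with 1% FBS. Test compound 1 μM is added at time zero, with confocal images every 30 s (488 nm excitation, 500–530 nm emission). Cytoplasm/nucleus intensity ratio is normalized to time zero. 11–16 cells per treatment, three independent experiments; saturated cells excluded.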

ubMunc13-2 = ubMunc13-2 (Rattus norvegicus, UniProt Q62769); experiment: Translocation of GFP-tagged ubMunc13-2 in living HT22 cells; format: cell-based; details: living HT22 cells, 10, 100, 1000 nM, 0–15 min
Summary of the method: (§3)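 GFP-tagged bMunc13-2 or ubMunc13-2 is expressed in living HT22 cells (passages 2–16, X-tremeGENE HP transfection). Imaging is in phenol red-free DMEM with 1% FBS, 24 h post-transfection. Test compound at 10, 100 or 1000 nM is added at time zero, with confocal frames every 30 s (488/500–530 nm). Plasma membrane/cytoplasm ratio is normalized to time zero. bMunc13-2: 3–6 cells per concentration; ubMunc13-2: 5–9 cells; three independent experiments.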

bMunc13-2 [6] = molecular target: T3, bMunc13-2; experiment: Translocation of GFP-tagged bMunc13-2 in living HT22 cells; format: cell-based; details: living HT22 cells, 10, 100, 1000 nM, 0–15 min
Summary of the method: as §3

PKCδ = PKCδ (Homo sapiens, UniProt Q05655); experiment: Translocation of GFP-tagged PKCδ in living HT22 cells; format: cell-based
Summary of the method: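 For PKCδ, living HT22 cells (passages 2–16) transiently express GFP-tagged PKCδ (X-tremeGENE HP). After 24 h, medium is changed to phenol red-free DMEM with 1% FBS. Test compound at 10, 100 or 1000 nM is added at time zero, with confocal imaging every 30 s (488 nm excitation, 500–530 nm emission). Nuclear membrane/cytoplasm intensity ratio is normalized to time zero. 4–7 cells per concentration, three independent experiments.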

[7] = system: endogenous Munc13-1 in HT22 cells; experiment: Expression of endogenous Munc13-1 in differentiated HT22 cells; format: cell-based, mouse; details: 24 h
Summary of the method: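 Endogenous protein by Western blot: HT22 cells are differentiated in NeuroBasal medium with […], cAMP, L-glutamine and antibiotics. At 48–72 h after day 0, test compound is added at 0.1 or 0.5 μM for 24 h. Lysis in modified RIPA with protease/phosphatase inhibitors, sonication, 14000g 30 min at 4 °C. 7.5–10% SDS–PAGE, nitrocellulose, 2.5% BSA block. Anti-Munc13-1 1:500 and β-actin 1:5000, HRP secondary, ECL. Densitometric Munc13-1:β-actin ratio.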

[8] = system: endogenous Munc13-1 in primary hippocampal neurons; experiment: Expression of endogenous Munc13-1 in primary hippocampal neurons; format: cell-based; details: mouse primary hippocampal neurons, 0.1 or 0.5 μM, 24 h
Summary of the method: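 Hippocampi come from E18 mouse pups and are dissociated with trypsin/EDTA (20 min, 37 °C). Cells are plated at 8 × 10^4/well on poly-D-lysine coverslips in B-27 medium, and 7–8-day cultures are treated with 0.1 or 0.5 μM for 24 h. Cells are fixed in 4% PFA for 15 min and stained overnight at 4 °C with anti-Munc13-1 1:500, Tuj1 1:1000 and DAPI. Cytosolic Munc13-1 is measured by confocal in 3 wells × 3 cells per group.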

[9] = read-out: Kd for PDBu, 100:0 PS/PC

T3 sequence (Q62769 1-1985 isoform Q62769-2): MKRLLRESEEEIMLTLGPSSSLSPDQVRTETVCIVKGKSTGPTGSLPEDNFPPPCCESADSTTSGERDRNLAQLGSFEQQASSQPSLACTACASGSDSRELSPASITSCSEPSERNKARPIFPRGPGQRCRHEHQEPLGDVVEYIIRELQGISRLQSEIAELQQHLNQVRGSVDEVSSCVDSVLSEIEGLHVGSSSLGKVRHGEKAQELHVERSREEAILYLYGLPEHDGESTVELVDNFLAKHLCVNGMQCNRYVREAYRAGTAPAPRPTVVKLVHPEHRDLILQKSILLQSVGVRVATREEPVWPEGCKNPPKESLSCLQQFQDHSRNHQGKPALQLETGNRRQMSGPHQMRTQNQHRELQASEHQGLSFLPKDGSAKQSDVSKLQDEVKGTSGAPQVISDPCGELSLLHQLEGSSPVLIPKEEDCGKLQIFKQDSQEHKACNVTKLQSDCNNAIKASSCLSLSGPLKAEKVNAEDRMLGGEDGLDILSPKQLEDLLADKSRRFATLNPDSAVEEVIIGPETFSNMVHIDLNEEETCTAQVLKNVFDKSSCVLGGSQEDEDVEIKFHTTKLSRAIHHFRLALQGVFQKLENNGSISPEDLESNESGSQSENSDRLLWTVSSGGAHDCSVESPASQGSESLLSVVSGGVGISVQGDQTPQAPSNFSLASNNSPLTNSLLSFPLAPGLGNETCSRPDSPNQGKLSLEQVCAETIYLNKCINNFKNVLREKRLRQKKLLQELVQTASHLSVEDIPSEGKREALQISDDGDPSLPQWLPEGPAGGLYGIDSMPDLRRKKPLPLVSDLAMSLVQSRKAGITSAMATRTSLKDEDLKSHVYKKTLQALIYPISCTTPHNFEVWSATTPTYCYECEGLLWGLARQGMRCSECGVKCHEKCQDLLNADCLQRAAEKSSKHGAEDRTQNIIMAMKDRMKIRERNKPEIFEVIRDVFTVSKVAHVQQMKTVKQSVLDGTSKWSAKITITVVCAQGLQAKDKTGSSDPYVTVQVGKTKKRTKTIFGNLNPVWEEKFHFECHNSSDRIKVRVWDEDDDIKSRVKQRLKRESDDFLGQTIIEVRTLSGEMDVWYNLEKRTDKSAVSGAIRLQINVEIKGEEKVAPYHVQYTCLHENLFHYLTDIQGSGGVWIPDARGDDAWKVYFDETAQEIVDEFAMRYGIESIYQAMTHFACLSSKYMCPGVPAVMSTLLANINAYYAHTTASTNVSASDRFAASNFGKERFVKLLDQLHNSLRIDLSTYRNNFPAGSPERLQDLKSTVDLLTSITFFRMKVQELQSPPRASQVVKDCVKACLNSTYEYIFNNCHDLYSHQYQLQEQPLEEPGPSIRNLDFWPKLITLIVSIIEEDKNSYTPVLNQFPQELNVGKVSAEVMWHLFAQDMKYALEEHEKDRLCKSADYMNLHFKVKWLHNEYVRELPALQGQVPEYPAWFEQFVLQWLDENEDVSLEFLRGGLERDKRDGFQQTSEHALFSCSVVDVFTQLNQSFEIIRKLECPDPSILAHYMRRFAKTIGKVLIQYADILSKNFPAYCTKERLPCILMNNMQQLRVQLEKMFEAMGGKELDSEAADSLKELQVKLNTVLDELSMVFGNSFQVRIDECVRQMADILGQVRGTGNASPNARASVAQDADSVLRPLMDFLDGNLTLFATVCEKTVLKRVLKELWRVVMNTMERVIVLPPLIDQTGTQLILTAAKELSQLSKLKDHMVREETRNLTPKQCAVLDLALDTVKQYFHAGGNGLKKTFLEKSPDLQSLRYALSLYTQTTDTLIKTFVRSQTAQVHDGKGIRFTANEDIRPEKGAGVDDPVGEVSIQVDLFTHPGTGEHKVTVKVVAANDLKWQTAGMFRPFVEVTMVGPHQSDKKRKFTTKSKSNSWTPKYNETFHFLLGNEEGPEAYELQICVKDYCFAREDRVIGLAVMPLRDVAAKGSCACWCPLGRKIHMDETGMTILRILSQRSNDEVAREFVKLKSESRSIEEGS
PKCδ, sequence (Q05655 whole entry): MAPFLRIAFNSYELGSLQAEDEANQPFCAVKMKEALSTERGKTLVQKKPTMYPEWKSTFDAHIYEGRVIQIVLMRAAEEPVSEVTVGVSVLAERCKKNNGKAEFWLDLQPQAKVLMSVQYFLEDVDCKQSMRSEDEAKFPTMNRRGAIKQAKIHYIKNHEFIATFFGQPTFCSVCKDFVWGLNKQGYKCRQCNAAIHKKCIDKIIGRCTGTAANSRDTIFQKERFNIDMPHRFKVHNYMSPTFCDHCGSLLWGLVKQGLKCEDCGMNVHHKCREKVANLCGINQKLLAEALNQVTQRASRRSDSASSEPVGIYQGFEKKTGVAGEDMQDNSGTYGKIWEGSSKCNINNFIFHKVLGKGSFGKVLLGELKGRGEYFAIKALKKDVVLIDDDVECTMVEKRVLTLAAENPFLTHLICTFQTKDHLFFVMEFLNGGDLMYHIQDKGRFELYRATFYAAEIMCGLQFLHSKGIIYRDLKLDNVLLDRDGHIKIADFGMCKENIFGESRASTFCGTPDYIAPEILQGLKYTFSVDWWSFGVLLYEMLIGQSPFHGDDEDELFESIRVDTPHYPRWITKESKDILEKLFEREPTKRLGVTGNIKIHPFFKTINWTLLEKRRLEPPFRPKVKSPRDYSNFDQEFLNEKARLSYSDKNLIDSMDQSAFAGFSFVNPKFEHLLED

CCCC(=O)O[C@@H]1[C@@H](C)[C@@]2(O)[C@@H](C=C(CO)C[C@]3(O)C(=O)C(C)=C[C@@H]23)[C@@H]2C(C)(C)[C@]12OC(=O)CCC [PDBu, Phorbol 12,13-dibutyrate]
Kd (full-length Munc13-1 [1]; [9]): 7.09 ± 0.53 nM | Ki (full-length Munc13-1 [1]; read-out: Ki for PDBu, 100% PS, measured in parallel with bryostatin 1): 7.1 ± 0.5 nM | Kd (Munc13-1 C1 domain WT; 5:95 PS/PC): 82 ± 15 nM | Kd (Munc13-1 C1 domain WT; 20:80 PS/PC): 69.5 ± 4.8 nM | Kd (Munc13-1 C1 domain WT; 100:0 PS/PC): 124 ± 13 nM | Ki (Munc13-1 C1 domain WT; read-out: Ki for PDBu, PS/PC (20:80, w:w), assayed in parallel): 69.5 ± 4.8 nM | Ki (Munc13-1 C1 domain WT; read-out: Ki for PDBu, PS/PC (100:0)): 124 ± 13 nM | decrease in affinity of W588A (W22A) mutant C1 domain versus WT (Munc13-1 C1 W22A mutant): 6.5 fold | Kd (Munc13-1 C1 W22A mutant; [9]): 809 ± 8.1 nM | effectiveness for inducing translocation relative to bryostatin 1 (full-length Munc13-1 [2]; living HT22 cells, 1 μM): modestly less effective than was bryostatin 1

CCCCCCCCCCCCCC(=O)O[C@@H]1[C@@H](C)[C@@]2(O)[C@@H](C=C(CO)C[C@]3(O)C(=O)C(C)=C[C@@H]23)[C@@H]2C(C)(C)[C@]12OC(C)=O [PMA, phorbol 12-myristate 13-acetate]
translocation of Munc13-1 to the plasma membrane (Munc13-1 [3]): induced translocation of Munc13-1 to the plasma membrane | transfer of Munc13-1 to membrane fraction (Munc13-1 [4]): caused Munc13-1 to transfer to the membrane fraction | translocation (localization change) of Munc13-1 H567K (Munc13-1^H567K): no significant changes in localization | translocation of GFP-tagged bMunc13-2 (bMunc13-2 [5]): translocation similar to that of GFP-tagged Munc13-1

CCC/C=C/C=C/C(=O)O[C@H]1/C(=C/C(=O)OC)C[C@H]2C[C@H]([C@@H](C)O)OC(=O)C[C@H](O)C[C@@H]3C[C@H](OC(C)=O)C(C)(C)[C@](O)(C[C@@H]4C/C(=C/C(=O)OC)C[C@H](/C=C/C(C)(C)[C@]1(O)O2)O4)O3 [bryostatin 1]
Ki (full-length Munc13-1 [1]): 0.45 ± 0.04 nM | affinity better than that of PDBu (full-length Munc13-1 [1]; full-length Munc13-1, 100% PS): approximately 15 fold | Ki (Munc13-1 C1 domain WT; Ki for bryostatin 1, 5:95 PS/PC, 100 μg/mL lipid, 0.1 mM Ca2+, 100 nM [3H]PDBu): 22.8 ± 1.8 nM | Ki (Munc13-1 C1 domain WT; Ki for bryostatin 1, 20:80 PS/PC, 100 μg/mL lipid, 0.1 mM Ca2+, 100 nM [3H]PDBu): 22.7 nM | Ki (Munc13-1 C1 domain WT; Ki for bryostatin 1, 100:0 PS/PC, 100 μg/mL lipid, 0.1 mM Ca2+, 100 nM [3H]PDBu): 8.07 ± 0.9 nM | affinity better than that of PDBu (Munc13-1 C1 domain WT; 100% PS): 15 fold | affinity better than that of PDBu (Munc13-1 C1 domain WT; lower PS concentrations): 3 fold | Ki (Munc13-1 C1 W22A mutant): 54 ± 12 nM | decrease in affinity of W588A (W22A) mutant C1 domain versus WT (Munc13-1 C1 W22A mutant): 6.6 fold | translocation of Munc13-1 to the plasma membrane (Munc13-1 [3]): induced translocation of Munc13-1 to the plasma membrane | transfer of Munc13-1 to membrane fraction (Munc13-1 [4]): caused Munc13-1 to transfer to the membrane fraction | translocation (localization change) of Munc13-1 H567K (Munc13-1^H567K): no significant changes in localization | translocation of full-length Munc13-1 W588A (Munc13-1^W588A): translocation was lost | translocation of GFP-C1 domain (Munc13-1 C1 domain): translocated within 5–20 min from the nucleus to internal membranes but not to the plasma membrane | stimulation of translocation at 100 nM as fraction of that caused by 1000 nM (full-length Munc13-1 [2]; Munc13-1, 15 min value): 30% | translocation of full-length Munc13-1 (full-length Munc13-1 [2]; living HT22 cells, 1 μM): translocated to the plasma membrane | translocation of ubMunc13-2 (ubMunc13-2): clear translocation | translocation of bMunc13-2 (bMunc13-2 [6]): clear translocation | stimulation of translocation at 100 nM as fraction of that caused by 1000 nM (PKCδ; PKCδ, 15 min value): 63% | translocation of PKCδ (PKCδ; living HT22 cells, 10, 100, 1000 nM, 0–15 min): induces translocation of PKCδ to the nuclear membrane and to internal membranes, rather than to the plasma membrane | translocation of GFP-tagged bMunc13-2 (bMunc13-2 [5]): translocation similar to that of GFP-tagged Munc13-1 | level of endogenous Munc13-1 staining ([7]; 0.1 and 0.5 μM, immunostaining): increased with both doses | endogenous Munc13-1 levels by Western blot ([7]; 0.1 or 0.5 μM): increased | expression of endogenous Munc13-1 in cytosol [8]: significantly increased the level of expression of Munc13-1
